According to ChEMBL document CHEMBL1155292, “Synthesis, analgesic and anti-inflammatory activities evaluation of some bi-, tri- and tetracyclic condensed pyrimidines” (Eur J Med Chem, 2009):

Legend:
Assay type in all cases: functional
Rattus norvegicus [1] = assay: Antiinflammatory activity in albino rat assessed as inhibition of carrageenan-induced paw edema at 0.029 mmol/kg, po after 2 hrs relative to control
Procedure, shortened: (§1)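 Adult albino rats of either sex, 120–150 g, six per group. Compounds at 0.029 mmol/kg suspended in saline with a few drops of Tween 80 and given by oral stomach tube. After 1 h, 0.1 ml of freshly prepared 1% carrageenan in saline injected subplantar into the right hind paw. Paw thickness measured at 1–4 h; % edema inhibition versus control; mean ± SEM; ANOVA.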

Rattus norvegicus [2] = assay: Antiinflammatory activity in albino rat assessed as inhibition of carrageenan-induced paw edema at 0.029 mmol/kg, po after 3 hrs relative to control; procedure, shortened: as §1
Rattus norvegicus [3] = assay: Antiinflammatory activity in albino rat assessed as inhibition of carrageenan-induced paw edema at 0.029 mmol/kg, po after 1 hr relative to control; procedure, shortened: as §1
Rattus norvegicus [4] = assay: Antiinflammatory activity in albino rat assessed as inhibition of carrageenan-induced paw edema at 0.029 mmol/kg, po after 4 hrs relative to control; procedure, shortened: as §1
Mus musculus = assay: Analgesic activity in albino mouse assessed as decrease in acetic acid-induced writhing at 10 mg/kg, po administered 1 hr prior to acetic acid challenge relative to control
Procedure, shortened: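 Albino mice of either sex, 18–22 g, six per group. Test agents suspended in saline with a few drops of Tween 80 and given by oral stomach tube; controls handled identically without drug. After 1 h, 0.3 ml of 1% acetic acid ip. Writhing contractions counted for 30 min, starting 5 min after injection. % protection versus control mean; mean ± SEM; one-way ANOVA with post hoc test.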

`COc1ccc2c(c1)c(CC(=O)O)c(C)n2C(=O)c1ccc(Cl)cc1` [INDOMETHACIN] was tested. Which inhibition in vivo at 29 µmol/kg (Rattus norvegicus [1]) did it give?
Its inhibition in vivo at 29 µmol/kg is 35.5%.

And the inhibition in vivo at 29 µmol/kg (Rattus norvegicus [2])?
The inhibition in vivo at 29 µmol/kg was 30.9%.

What about the inhibition in vivo at 29 µmol/kg (Rattus norvegicus [3]) of the same molecule?
The inhibition in vivo at 29 µmol/kg was 47.2%.

And the inhibition in vivo at 29 µmol/kg (Rattus norvegicus [4])?
Its inhibition in vivo at 29 µmol/kg is 27.3%.

And the inhibition in vivo at 10 mg/kg (Mus musculus)?
The inhibition in vivo at 10 mg/kg was 71.6%.
